{"source": "ChEMBL document CHEMBL4373711", "about": "“Development of 3,5-Dinitrophenyl-Containing 1,2,4-Triazoles and Their Trifluoromethyl Analogues as Highly Efficient Antitubercular Agents Inhibiting Decaprenylphosphoryl-β-d-ribofuranose 2'-Oxidase” (J Med Chem, 2019)", "key": {"[1]": {"test_system": "Mycobacterium tuberculosis", "assay": "Antimycobacterial activity against multi-drug resistant Mycobacterium tuberculosis 7357/1998 after 14 days", "format": "functional", "details": "7357/1998, 336 h", "summary_of_the_method": "(§1)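 M. tuberculosis strains (H37Rv and clinical MDR/XDR isolates) tested by microdilution in Šula's semisynthetic medium. Compounds were dissolved in DMSO and tested at 32 to 0.03 µM in twofold steps. Inoculum was a 1.0 McFarland suspension diluted 10-3. Plates were incubated at 37 °C and read at 14 and 21 days.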"}, "[2]": {"test_system": "Mycobacterium tuberculosis", "assay": "Antimycobacterial activity against multi-drug resistant Mycobacterium tuberculosis 7357/1998 after 21 days", "format": "functional", "details": "7357/1998, 504 h", "summary_of_the_method": "as §1"}, "[3]": {"test_system": "Mycobacterium tuberculosis", "assay": "Antimycobacterial activity against multi-drug resistant Mycobacterium tuberculosis Praha 1 after 21 days", "format": "functional", "details": "Praha 1, 504 h", "summary_of_the_method": "as §1"}, "[4]": {"assay": "Selectivity index, ratio of IC50 for human A431 cells to MIC>99 for antimycobacterial activity against multi-drug resistant Mycobacterium tuberculosis Praha 1 after 21 days", "format": "toxicity", "details": "read-out: Selectivity Index"}, "[5]": {"assay": "Selectivity index, ratio of IC50 for human A431 cells to MIC>99 for antimycobacterial activity against multi-drug resistant Mycobacterium tuberculosis 9449/2007 after 14 days", "format": "toxicity", "details": "read-out: Selectivity Index"}, "[6]": {"assay": "Selectivity index, ratio of IC50 for human A431 cells to MIC>99 for antimycobacterial activity against multi-drug resistant Mycobacterium tuberculosis 8666/2010 after 21 days", "format": "toxicity", "details": "read-out: Selectivity Index"}, "[7]": {"assay": "Selectivity index, ratio of IC50 for human A431 cells to MIC>99 for antimycobacterial activity against multi-drug resistant Mycobacterium tuberculosis 7357/1998 after 14 days", "format": "toxicity", "details": "read-out: Selectivity Index"}, "[8]": {"test_system": "Mycobacterium tuberculosis", "assay": "Antimycobacterial activity against multi-drug resistant Mycobacterium tuberculosis Praha 4 after 21 days", "format": "functional", "details": "Praha 4, 504 h", "summary_of_the_method": "as §1"}, "[9]": {"assay": "Selectivity index, ratio of IC50 for human A431 cells to MIC>99 for antimycobacterial activity against multi-drug resistant Mycobacterium tuberculosis Praha 1 after 14 days", "format": "toxicity", "details": "read-out: Selectivity Index"}, "[10]": {"assay": "Selectivity index, ratio of IC50 for human A431 cells to MIC>99 for antimycobacterial activity against multi-drug resistant Mycobacterium tuberculosis 9449/2007 after 21 days", "format": "toxicity", "details": "read-out: Selectivity Index"}, "[11]": {"test_system": "Mycobacterium tuberculosis", "assay": "microbe, parasite or virus in culture", "details": "234/2005, 336 h"}, "[12]": {"test_system": "Mycobacterium tuberculosis", "assay": "Antimycobacterial activity against multi-drug resistant Mycobacterium tuberculosis 234/2005 after 21 days", "format": "functional", "details": "234/2005, 504 h", "summary_of_the_method": "as §1"}, "[13]": {"assay": "Selectivity index, ratio of IC50 for human HepG2 cells to MIC>99 for antimycobacterial activity against multi-drug resistant Mycobacterium tuberculosis Praha 4 after 14 days", "format": "toxicity", "details": "read-out: Selectivity Index", "summary_of_the_method": "(§2)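 SI from HepG2 IC50 and M. tuberculosis MIC. HepG2 cells: DMEM + 10% FBS + 1 mM pyruvate, 10,000/well, 48 h treatment, 0.1% DMSO and 10% SDS controls, MTS absorbance at 490 nm.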"}, "[14]": {"assay": "Selectivity index, ratio of IC50 for human A431 cells to MIC>99 for antimycobacterial activity against multi-drug resistant Mycobacterium tuberculosis Praha 4 after 14 days", "format": "toxicity", "details": "read-out: Selectivity Index"}, "[15]": {"assay": "Selectivity index, ratio of IC50 for human HepG2 cells to MIC>99 for antimycobacterial activity against multi-drug resistant Mycobacterium tuberculosis Praha 1 after 14 days", "format": "toxicity", "details": "read-out: Selectivity Index", "summary_of_the_method": "as §2"}, "[16]": {"test_system": "Mycobacterium tuberculosis", "assay": "Antimycobacterial activity against multi-drug resistant Mycobacterium tuberculosis 9449/2007 after 14 days", "format": "functional", "details": "9449/2007, 336 h", "summary_of_the_method": "as §1"}, "[17]": {"test_system": "Mycobacterium tuberculosis", "assay": "Antimycobacterial activity against multi-drug resistant Mycobacterium tuberculosis Praha 1 after 14 days", "format": "functional", "details": "Praha 1, 336 h", "summary_of_the_method": "as §1"}, "[18]": {"assay": "Selectivity index, ratio of IC50 for human HepG2 cells to MIC>99 for antimycobacterial activity against multi-drug resistant Mycobacterium tuberculosis 7357/1998 after 21 days", "format": "toxicity", "details": "read-out: Selectivity Index", "summary_of_the_method": "as §2"}, "[19]": {"assay": "Selectivity index, ratio of IC50 for human A431 cells to MIC>99 for antimycobacterial activity against multi-drug resistant Mycobacterium tuberculosis 8666/2010 after 14 days", "format": "toxicity", "details": "read-out: Selectivity Index"}, "[20]": {"assay": "Selectivity index, ratio of IC50 for human HepG2 cells to MIC>99 for antimycobacterial activity against multi-drug resistant Mycobacterium tuberculosis 8666/2010 after 14 days", "format": "toxicity", "details": "read-out: Selectivity Index", "summary_of_the_method": "as §2"}, "[21]": {"assay": "Selectivity index, ratio of IC50 for human HepG2 cells to MIC>99 for antimycobacterial activity against multi-drug resistant Mycobacterium tuberculosis Praha 4 after 21 days", "format": "toxicity", "details": "read-out: Selectivity Index", "summary_of_the_method": "as §2"}, "[22]": {"assay": "Selectivity index, ratio of IC50 for human HepG2 cells to MIC>99 for antimycobacterial activity against multi-drug resistant Mycobacterium tuberculosis 234/2005 after 21 days", "format": "toxicity", "details": "read-out: Selectivity Index", "summary_of_the_method": "as §2"}, "[23]": {"assay": "Selectivity index, ratio of IC50 for human A431 cells to MIC>99 for antimycobacterial activity against multi-drug resistant Mycobacterium tuberculosis 234/2005 after 21 days", "format": "toxicity", "details": "read-out: Selectivity Index"}, "[24]": {"test_system": "Mycobacterium tuberculosis", "assay": "Antimycobacterial activity against multi-drug resistant Mycobacterium tuberculosis Praha 4 after 14 days", "details": "Praha 4, 336 h"}, "[25]": {"assay": "Selectivity index, ratio of IC50 for human HepG2 cells to MIC>99 for antimycobacterial activity against multi-drug resistant Mycobacterium tuberculosis 9449/2007 after 14 days", "format": "toxicity", "details": "read-out: Selectivity Index", "summary_of_the_method": "as §2"}, "[26]": {"assay": "Selectivity index, ratio of IC50 for human HepG2 cells to MIC>99 for antimycobacterial activity against multi-drug resistant Mycobacterium tuberculosis Praha 1 after 21 days", "format": "toxicity", "details": "read-out: Selectivity Index", "summary_of_the_method": "as §2"}, "[27]": {"test_system": "Mycobacterium tuberculosis", "assay": "Antimycobacterial activity against multi-drug resistant Mycobacterium tuberculosis 9449/2007 after 21 days", "format": "functional", "details": "9449/2007, 504 h", "summary_of_the_method": "as §1"}, "[28]": {"test_system": "Mycobacterium tuberculosis", "assay": "Antimycobacterial activity against multi-drug resistant Mycobacterium tuberculosis 8666/2010 after 21 days", "format": "functional", "details": "8666/2010, 504 h", "summary_of_the_method": "as §1"}, "[29]": {"assay": "Selectivity index, ratio of IC50 for human HepG2 cells to MIC>99 for antimycobacterial activity against multi-drug resistant Mycobacterium tuberculosis 9449/2007 after 21 days", "format": "toxicity", "details": "read-out: Selectivity Index", "summary_of_the_method": "as §2"}, "[30]": {"assay": "Selectivity index, ratio of IC50 for human A431 cells to MIC>99 for antimycobacterial activity against multi-drug resistant Mycobacterium tuberculosis 7357/1998 after 21 days", "format": "toxicity", "details": "read-out: Selectivity Index"}, "[31]": {"assay": "Selectivity index, ratio of IC50 for human A431 cells to MIC>99 for antimycobacterial activity against multi-drug resistant Mycobacterium tuberculosis 234/2005 after 14 days", "format": "toxicity", "details": "read-out: Selectivity Index"}, "[32]": {"test_system": "Mycobacterium tuberculosis", "assay": "Antimycobacterial activity against multi-drug resistant Mycobacterium tuberculosis 8666/2010 after 14 days", "format": "functional", "details": "8666/2010, 336 h", "summary_of_the_method": "as §1"}, "[33]": {"assay": "Selectivity index, ratio of IC50 for human HepG2 cells to MIC>99 for antimycobacterial activity against multi-drug resistant Mycobacterium tuberculosis 8666/2010 after 21 days", "format": "toxicity", "details": "read-out: Selectivity Index", "summary_of_the_method": "as §2"}, "[34]": {"assay": "Selectivity index, ratio of IC50 for human HepG2 cells to MIC>99 for antimycobacterial activity against multi-drug resistant Mycobacterium tuberculosis 234/2005 after 14 days", "format": "toxicity", "details": "read-out: Selectivity Index", "summary_of_the_method": "as §2"}, "[35]": {"assay": "Selectivity index, ratio of IC50 for human HepG2 cells to MIC>99 for antimycobacterial activity against multi-drug resistant Mycobacterium tuberculosis 7357/1998 after 14 days", "format": "toxicity", "details": "read-out: Selectivity Index", "summary_of_the_method": "as §2"}, "[36]": {"assay": "Selectivity index, ratio of IC50 for human A431 cells to MIC>99 for antimycobacterial activity against multi-drug resistant Mycobacterium tuberculosis Praha 4 after 21 days", "format": "toxicity", "details": "read-out: Selectivity Index", "summary_of_the_method": "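SI from A431 IC50 and M. tuberculosis MIC. A431 cells: DMEM + 10% FBS, seeded 10,000/well, treated after 24 h for 48 h, 0.1% DMSO (100%) and 10% SDS (0%) controls, MTS absorbance at 490 nm.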"}}, "data": [{"compound": "O=[N+]([O-])c1cc(-c2nnc(SCc3ccccc3)n2Cc2ccccc2)cc(C(F)(F)F)c1", "values": [{"measurement": "MIC99", "setting": "[1]", "value": 0.06, "unit": "µM"}, {"measurement": "MIC99", "setting": "[2]", "value": 0.06, "unit": "µM"}, {"measurement": "MIC99", "setting": "[3]", "value": 0.06, "unit": "µM"}, {"measurement": "selectivity ratio at 504 h", "setting": "[4]", "value": "> 100"}, {"measurement": "selectivity ratio at 336 h", "setting": "[5]", "value": "> 100"}, {"measurement": "selectivity ratio at 504 h", "setting": "[6]", "value": "> 100"}, {"measurement": "selectivity ratio at 336 h", "setting": "[7]", "value": "> 100"}, {"measurement": "MIC99", "setting": "[8]", "value": 0.06, "unit": "µM"}, {"measurement": "selectivity ratio at 336 h", "setting": "[9]", "value": "> 100"}, {"measurement": "selectivity ratio at 504 h", "setting": "[10]", "value": "> 100"}, {"measurement": "MIC99", "setting": "[11]", "value": 0.06, "unit": "µM"}, {"measurement": "MIC99", "setting": "[12]", "value": 0.06, "unit": "µM"}, {"measurement": "selectivity ratio at 336 h", "setting": "[13]", "value": "> 100"}, {"measurement": "selectivity ratio at 336 h", "setting": "[14]", "value": "> 100"}, {"measurement": "selectivity ratio at 336 h", "setting": "[15]", "value": "> 100"}, {"measurement": "MIC99", "setting": "[16]", "value": 0.125, "unit": "µM"}, {"measurement": "MIC99", "setting": "[17]", "value": 0.06, "unit": "µM"}, {"measurement": "selectivity ratio at 504 h", "setting": "[18]", "value": "> 100"}, {"measurement": "selectivity ratio at 336 h", "setting": "[19]", "value": "> 100"}, {"measurement": "selectivity ratio at 336 h", "setting": "[20]", "value": "> 100"}, {"measurement": "selectivity ratio at 504 h", "setting": "[21]", "value": "> 100"}, {"measurement": "selectivity ratio at 504 h", "setting": "[22]", "value": "> 100"}, {"measurement": "selectivity ratio at 504 h", "setting": "[23]", "value": "> 100"}, {"measurement": "MIC99", "setting": "[24]", "value": 0.06, "unit": "µM"}, {"measurement": "selectivity ratio at 336 h", "setting": "[25]", "value": "> 100"}, {"measurement": "selectivity ratio at 504 h", "setting": "[26]", "value": "> 100"}, {"measurement": "MIC99", "setting": "[27]", "value": 0.06, "unit": "µM"}, {"measurement": "MIC99", "setting": "[28]", "value": 0.125, "unit": "µM"}, {"measurement": "selectivity ratio at 504 h", "setting": "[29]", "value": "> 100"}, {"measurement": "selectivity ratio at 504 h", "setting": "[30]", "value": "> 100"}, {"measurement": "selectivity ratio at 336 h", "setting": "[31]", "value": "> 100"}, {"measurement": "MIC99", "setting": "[32]", "value": 0.06, "unit": "µM"}, {"measurement": "selectivity ratio at 504 h", "setting": "[33]", "value": "> 100"}, {"measurement": "selectivity ratio at 336 h", "setting": "[34]", "value": "> 100"}, {"measurement": "selectivity ratio at 336 h", "setting": "[35]", "value": "> 100"}, {"measurement": "selectivity ratio at 504 h", "setting": "[36]", "value": "> 100"}]}]}
